Rows were chosen to be rich in hits. Some 1.5% of all compounds tested hit in one or more screens of this group.
MITF TRPM1 HTS – increases MITF-driven TRPM1 promoter luciferase signal | SK-MEL-5 TRPM1-promoter luciferase, 24 h; % of positive control, neutral wells = 0 | activation, % at 12.5 µM | 0.75% of 300,000 active | AID 588334;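 active = mean activation of at least 80% with every replicate also reaching 80%; inconclusive = mean reaches 80% but some replicate falls short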;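 note: 0% = neutral control wells and 100% = parthenolide positive control wells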
PGC1a acetyl inh – PGC1a acetylation modulation, inhibitor mode | U2OS PGC1a acetylation, AlphaScreen anti-acetyl-lysine; with virally co-expressed GCN5 acetyltransferase | inhibition, % at 15.6 µM | 0.17% of 350,000 active;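 active = every replicate shows inhibition of at least 40%; inconclusive = mean inhibition at least 40% but some replicate below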;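 note: 0% = neutral control wells and 100% = positive control wells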
Wnt bcat act – activators of Wnt/beta-catenin signaling. AID 743398. Wnt/beta-catenin reporter cell assay, activator, plate reader. activation, % at 9.35 µM. 1.2% of 300,000 active; in the data active = activation above about 30%, passing the limit was not always enough; inconclusive = no clear call, values can overlap the other calls;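 note: 0% = neutral control wells and 100% = positive control wells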
Cneo AK release – causes C. neoformans cell lysis | 0.2% of 360,000 active | lysis activity, % at 15 µM | adenylate kinase release luminescence, 4 h; normalised: neutral wells 0, clomiphene wells 100;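 active = mean lysis activity across replicates of at least 80%, whatever share of replicates individually reach that level; inactive = mean lysis activity below 80%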
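Schedule: static 4 h at 37 °C with compound, 1 h detection; system: C. neoformans cells; benchmarks: Clomiphene as positive control; buffer or medium: fresh YPD medium; measure: luminescence rise reflecting yeast cell lysis; measured by: luminescent adenylate kinase detection reagent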
* hit, by the source's call; ? = inconclusive; nt = no result given.

SMILES	MITF TRPM1 HTS	PGC1a acetyl inh	Wnt bcat act	Cneo AK release
Cc1ccnc(SCC(=O)N2CCc3ccccc32)n1	86*	nt	14	-1
O=C1OC(c2ccccc2)=CC1=Cc1ccccc1O	nt	0	29	-1
O=C(Nc1ccccc1)c1cc2ccc3ccccc3c2s1	42	nt	66*	-2
Cc1ccc2c(Cl)c(C(=O)Nc3ccc4c(c3)OCO4)sc2c1	99*	nt	nt	-1
COc1cccc(CNC(=O)[C@@H]2[C@@H](CO)[C@@H]3Cn4c(ccc(C5=CCCCC5)c4=O)[C@H]2N3)c1	nt	3	nt	0
Cc1cccc(NC(=S)Nc2ccccn2)c1	26	2	60*	nt
Cc1nc(Nc2ccccc2)sc1C(=O)c1ccccc1	nt	6	42*	-1
C[C@H]1CCCCO[C@@H](CN(C)Cc2ccc(C(=O)O)cc2)[C@@H](C)CN([C@@H](C)CO)C(=O)c2cc(NC(=O)c3ccncc3)ccc2O1	nt	-1	nt	0
O=C(COC(=O)c1cccs1)c1ccc2ccccc2c1	nt	nt	32*	-4
CN(C)/C=C1/N=C(c2ccccc2)OC1=O	nt	5	0	0
O=C(CSc1nnc2ccccn12)N1CCc2ccccc21	47	-3	34*	-3
Cc1ccc(S(=O)(=O)Nc2ccc3c(c2)C(=O)N([C@@H](C)CO)C[C@H](C)[C@@H](CN(C)S(=O)(=O)c2ccc(Cl)cc2)O3)cc1	nt	2	nt	nt
CC(=O)N1[C@@H]2c3ccc(-c4ccccc4)c(=O)n3C[C@H]1[C@H](CO)[C@H]2C(=O)Nc1ccccc1	nt	nt	nt	87*
O=C(COc1cc(Cl)c(Cl)cc1Cl)Nc1ccncc1	nt	-5	10	2
Cc1ccc(OCC(=O)NCCCNC(=O)c2cnccn2)cc1C	-15	nt	2	-5
CS(=O)(=O)N1N=C(c2ccc(Br)cc2)CC1c1ccc2c(c1)OCO2 (configuration not stated)	?	-11	nt	0
CNC(=O)C[C@H]1CC[C@H]2[C@H](COc3ccc(NC(=O)C(C)C)cc3C(=O)N2C)O1	nt	4	nt	-1
C[C@H]1CN([C@@H](C)CO)C(=O)c2cc(-c3ccc(C#N)cc3)cnc2O[C@H]1CN(C)Cc1ccccn1	nt	-7	nt	-1
COC(=O)c1c(C)[nH]c(C(=O)OCc2ccc(F)cc2)c1C	114*	3	nt	2
C[C@H]1CN([C@@H](C)CO)S(=O)(=O)c2ccc(C#CCN(C)C)cc2O[C@H]1CN(C)Cc1ccc(F)cc1	nt	-26	nt	39
c1ccc(-c2cc(-c3ccccc3)on2)cc1	79	4	42*	-1
O=C(Nc1nc(-c2ccc(F)cc2)cs1)C1CCCO1 (configuration not stated)	85*	nt	45*	nt
CCC1CCc2c(sc(NC(=O)c3ccco3)c2C(N)=O)C1 (configuration not stated)	nt	-9	37*	-8
Cc1cc(C(=O)CSc2nc3ccc(Cl)cc3[nH]2)c(C)n1C	15	-22	nt	0
O=C(O)c1ccccc1NN=Cc1ccccc1	40	4	61*	-2
SMILES	MITF TRPM1 HTS	PGC1a acetyl inh	Wnt bcat act	Cneo AK release
COc1ccc(Cn2c(-c3ccc(Br)cc3)c[n+]3ccccc23)cc1	-14	nt	58*	0
O=C(Oc1ccccc1/C=C\C(=O)c1cc2ccccc2o1)c1cccc(F)c1	11	nt	nt	nt
COCCNc1nc2c(c(=O)n(C)c(=O)n2C)n1CCCc1ccccc1	nt	6	-1	-1
CO[C@@H]1CN(C)C(=O)c2ccc(NC(=O)NC(C)C)cc2OC[C@H](C)NC[C@@H]1C	nt	nt	nt	82*
O=C(CSc1ncnc2c1oc1ccccc12)c1cccs1	?	4	nt	nt
C[C@H](CO)N1C[C@H](C)[C@@H](CN(C)Cc2ccncc2)Oc2ccc(NS(=O)(=O)c3cn(C)cn3)cc2C1=O	nt	0	nt	-2
O=C(NCCc1ccc(Cl)cc1)c1n[nH]c2ccccc12	50	0	2	nt
O=C(Cc1nc2ccccc2[nH]1)c1ccc([N+](=O)[O-])cc1	59	17	58*	-1
Cc1ccccc1Cn1nnc(C(=O)Nc2ccc3c(c2)OCCO3)c1N	91*	-15	46*	-6
CN1C(=O)c2cc(NS(C)(=O)=O)ccc2OC[C@@H]2O[C@@H](CC(=O)N3CCOCC3)CC[C@@H]21	nt	nt	nt	1

High-throughput results from PubChem BioAssay.
